≈ marks a conversion by molar mass, not a printed value. Calls of active or inactive are those of the source. The rule behind the calls is not given here.
Columns and labels:
[1] = tested on: Candida albicans; experiment: Antimicrobial activity against Candida albicans after 48 hrs by broth dilution method; assay type: functional
In short: (§1)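 MIC by broth dilution: the lowest concentration (highest dilution) that arrested bacterial or fungal growth. Strains were E. coli ATCC-25922, S. aureus ATCC-25923, P. aeruginosa ATCC-27853 and C. albicans.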

[2] = tested on: Pseudomonas aeruginosa; experiment: Antimicrobial activity against Pseudomonas aeruginosa ATCC 27853 after 24 hrs by disk diffusion method; assay type: functional
In short: (§2)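 Zone of inhibition by disc diffusion against E. coli ATCC-25922, S. aureus ATCC-25923, P. aeruginosa ATCC-27853 and recultured Klebsiella pneumoniae.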

[3] = tested on: Escherichia coli; experiment: Antimicrobial activity against Escherichia coli ATCC […] after 24 hrs by broth dilution method; assay type: functional; in short: as §1
[4] = tested on: Escherichia coli; experiment: Antimicrobial activity against Escherichia coli ATCC […] after 24 hrs by disk diffusion method; assay type: functional; in short: as §2
[5] = tested on: Staphylococcus aureus; experiment: Antimicrobial activity against Staphylococcus aureus ATCC 25923 after 24 hrs by broth dilution method; assay type: functional; details: ATCC 25923, 24 h; in short: as §1
[6] = tested on: Staphylococcus aureus; experiment: Antimicrobial activity against Staphylococcus aureus ATCC 25923 after 24 hrs by disk diffusion method; assay type: functional; in short: as §2
[7] = tested on: Candida albicans; experiment: Antimicrobial activity against Candida albicans after 48 hrs by agar dilution method; assay type: functional
In short: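 Candida albicans tested by agar dilution, with compounds in DMSO.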

[8] = tested on: Pseudomonas aeruginosa; experiment: Antimicrobial activity against Pseudomonas aeruginosa ATCC 27853 after 24 hrs by broth dilution method; assay type: functional; details: ATCC 27853, 24 h; in short: as §1
[9] = tested on: Klebsiella pneumoniae; experiment: Antimicrobial activity against Klebsiella pneumoniae after 24 hrs by disk diffusion method; assay type: functional; in short: as §2
[10] = tested on: Klebsiella pneumoniae; experiment: Antimicrobial activity against Klebsiella pneumoniae at 100 ug/ml after 24 hrs by broth dilution method; assay type: functional, organism-based

Row | SMILES | MIC [1] | diameter of the inhibition zone (DIZ) [2] | MIC [3] | diameter of the inhibition zone (DIZ) [4] | MIC [5] | diameter of the inhibition zone (DIZ) [6] | diameter of the inhibition zone (DIZ) [7] | MIC [8] | diameter of the inhibition zone (DIZ) [9] | Activity [10]
1 | O=C(N/N=C/c1ccccc1)c1cc(Cl)c(Cl)[nH]1 | 12.5 µg/mL (≈ 44.3 µM) | 18 mm | 12.5 µg/mL (≈ 44.3 µM) | 11 mm | 3.12 µg/mL (≈ 11.1 µM) | 16 mm | 23 mm | 50 µg/mL (≈ 177 µM) | 17 mm | 
2 | O=C(N/N=C/c1ccco1)c1cc(Cl)c[nH]1 | 25 µg/mL (≈ 105 µM) | 15 mm | 25 µg/mL (≈ 105 µM) | 23 mm | 25 µg/mL (≈ 105 µM) | 24 mm | 21 mm | 100 µg/mL (≈ 421 µM) |  | inactive
3 | COc1ccc(/C=N/NC(=O)c2cc(Cl)c(Cl)[nH]2)cc1 | 12.5 µg/mL (≈ 40 µM) | 20 mm | 12.5 µg/mL (≈ 40 µM) | 19 mm | 6.25 µg/mL (≈ 20 µM) | 20 mm | 24 mm | 25 µg/mL (≈ 80.1 µM) | 16 mm | 
4 | O=C(N/N=C/c1ccccc1O)c1cc(Cl)c[nH]1 | 25 µg/mL (≈ 94.8 µM) | 14 mm | 6.25 µg/mL (≈ 23.7 µM) | 20 mm | 6.25 µg/mL (≈ 23.7 µM) | 17 mm | 18 mm | 100 µg/mL (≈ 379 µM) |  | inactive
5 | COc1ccc(/C=N/NC(=O)c2cc(Cl)c[nH]2)cc1OC | 25 µg/mL (≈ 81.2 µM) | 16 mm | 12.5 µg/mL (≈ 40.6 µM) | 12 mm | 12.5 µg/mL (≈ 40.6 µM) | 20 mm | 20 mm | 100 µg/mL (≈ 325 µM) |  | inactive
6 | COc1ccc(OC)c(/C=N/NC(=O)c2cc(Cl)c(Cl)[nH]2)c1 | 12.5 µg/mL (≈ 36.5 µM) | 13 mm | 3.12 µg/mL (≈ 9.13 µM) | 20 mm | 1.56 µg/mL (≈ 4.56 µM) | 24 mm | 24 mm | 25 µg/mL (≈ 73.1 µM) | 18 mm | 
7 | O=C(/C=C/c1ccccc1O)c1cc(Cl)c[nH]1 | 50 µg/mL (≈ 202 µM) | 18 mm | 25 µg/mL (≈ 101 µM) | 10 mm | 12.5 µg/mL (≈ 50.5 µM) | 16 mm | 15 mm | 25 µg/mL (≈ 101 µM) |  | inactive
8 | COc1ccc(/C=C/C(=O)c2cc(Cl)c[nH]2)cc1 | 50 µg/mL (≈ 191 µM) | 15 mm | 12.5 µg/mL (≈ 47.8 µM) | 16 mm | 12.5 µg/mL (≈ 47.8 µM) | 18 mm | 12 mm | 25 µg/mL (≈ 95.5 µM) |  | inactive
9 | COc1ccc(/C=N/NC(=O)c2cc(Cl)c(Cl)[nH]2)cc1OC | 12.5 µg/mL (≈ 36.5 µM) | 18 mm | 3.12 µg/mL (≈ 9.13 µM) | 20 mm | 1.56 µg/mL (≈ 4.56 µM) | 25 mm | 24 mm | 12.5 µg/mL (≈ 36.5 µM) | 17 mm | 
10 | COc1ccc(/C=C/C(=O)c2cc(Cl)c(Cl)[nH]2)cc1OC | 50 µg/mL (≈ 153 µM) | 17 mm | 6.25 µg/mL (≈ 19.2 µM) | 15 mm | 3.12 µg/mL (≈ 9.58 µM) | 24 mm | 18 mm | 25 µg/mL (≈ 76.6 µM) | 18 mm | 
11 | O=C(/C=C/c1ccco1)c1cc(Cl)c(Cl)[nH]1 | 50 µg/mL (≈ 195 µM) | 17 mm | 3.12 µg/mL (≈ 12.2 µM) | 21 mm | 1.56 µg/mL (≈ 6.09 µM) | 25 mm | 14 mm | 25 µg/mL (≈ 97.6 µM) | 15 mm | 
12 | COc1ccc(OC)c(/C=N/NC(=O)c2cc(Cl)c[nH]2)c1 | 25 µg/mL (≈ 81.2 µM) | 15 mm | 12.5 µg/mL (≈ 40.6 µM) | 15 mm | 6.25 µg/mL (≈ 20.3 µM) | 20 mm | 13 mm | 100 µg/mL (≈ 325 µM) |  | inactive
13 | CN(C)c1ccc(/C=N/NC(=O)c2cc(Cl)c(Cl)[nH]2)cc1 | 12.5 µg/mL (≈ 38.4 µM) | 15 mm | 6.25 µg/mL (≈ 19.2 µM) | 22 mm | 12.5 µg/mL (≈ 38.4 µM) | 15 mm | 22 mm | 25 µg/mL (≈ 76.9 µM) | 12 mm | 
